Measured values taken from ChEMBL document CHEMBL1153548 (Antimicrob Agents Chemother, 2007).
Converted amounts (≈) assume the structure as drawn.

Tests used:
[1] = Efflux clearance from middle ear fluid to plasma in Chinchilla lanigera assessed as unbound Km at 40000 ug/kg, iv followed by local dose of 19 ug/kg into intra-middle ear by compartmental microdialysis; assay type: ADME, organism-based
[2] = system: Streptococcus pneumoniae; experiment: Antimicrobial activity against Streptococcus pneumoniae WT3 infected in bolus iv dosed Chinchilla lanigera assessed as log reduction in bacterial count within 10 hrs of additional local drug administration into intra-middle ear; assay type: functional
Outline: (§1)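 Awake chinchillas with 50 CFU S. pneumoniae WT3 in 100 µl PBS inoculated into both middle ear bullae. […] MEF (30-100 µl) was drawn at 1 h predose and at 1, 2, 5, 8 and 10 h. It was serially diluted and plated on 5% sheep blood agar at 37°C under 10% CO2, with counts read at 24 and 48 h. Detection threshold was 25 CFU/ml.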

[3] = Efflux clearance from middle ear fluid to plasma in Chinchilla lanigera assessed as unbound Km at 15000 ug/kg, iv followed by local dose of 164 ug/kg into intra-middle ear by compartmental microdialysis; assay type: ADME, organism-based
[4] = system: Streptococcus pneumoniae; experiment: Antimicrobial activity against Streptococcus pneumoniae WT3 infected in bolus iv dosed Chinchilla lanigera assessed as log reduction in bacterial count within 5 hrs of additional local drug administration into intra-middle ear; assay type: functional; outline: as §1
[5] = Terminal half life in Chinchilla lanigera at 40 mg/kg, iv; assay type: ADME, organism-based; design: dose 40 mg/kg, route intravenous; details: in vivo, read-out: beta t1/2 (converted)
Outline: (§2)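 Conscious, freely moving chinchillas were cannulated in the femoral artery and jugular vein. […] Arterial plasma was taken predose, at time zero and at 10-12 points up to 180 min, then stored at –60°C. Unbound drug was measured by ultrafiltration (1,500 x g, 15 min, 37°C) followed by C18 solid-phase extraction and HPLC.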

[6] = Efflux clearance from middle ear fluid to plasma in Chinchilla lanigera assessed as unbound Km at 40000 ug/kg, iv followed by local dose of 13 ug/kg into intra-middle ear by compartmental microdialysis; assay type: ADME, organism-based
[7] = Efflux clearance from middle ear fluid to plasma in Streptococcus pneumoniae WT3-infected Chinchilla lanigera assessed as unbound Km at 40000 ug/kg, iv followed by local dose of 96 ug/kg into intra-middle ear by compartmental microdialysis; assay type: ADME, organism-based
[8] = Efflux clearance from middle ear fluid to plasma in Chinchilla lanigera assessed as unbound Km at 40000 ug/kg, iv followed by local dose of […] into intra-middle ear by compartmental microdialysis; assay type: ADME, organism-based
[9] = Efflux clearance from middle ear fluid to plasma in Chinchilla lanigera assessed as unbound Km at 40000 ug/kg, iv followed by local dose of 66 ug/kg into intra-middle ear by compartmental microdialysis; assay type: ADME, organism-based
[10] = Cmax in Chinchilla lanigera at 40 mg/kg, iv followed by local dose of 13 to 235 ug/kg into intra-middle ear; assay type: ADME, organism-based; design: dose 40 mg/kg, route intravenous; details: in vivo; outline: as §2
[11] = Cmax in Chinchilla lanigera at 15 mg/kg, iv followed by local dose of 13 to 235 ug/kg into intra-middle ear; assay type: ADME, organism-based; design: dose 15 mg/kg, route intravenous; details: in vivo; outline: as §2
[12] = system: Streptococcus pneumoniae; experiment: Antimicrobial activity against amoxicillin-intermediate resistant Streptococcus pneumoniae; assay type: functional
[13] = system: Streptococcus pneumoniae; experiment: Antimicrobial activity against amoxicillin-resistant Streptococcus pneumoniae; assay type: functional
[14] = Terminal half life in Chinchilla lanigera at 15 mg/kg, iv; assay type: ADME, organism-based; design: dose 15 mg/kg, route intravenous; details: in vivo, read-out: beta t1/2 (converted); outline: as §2
[15] = Efflux clearance from middle ear fluid to plasma in Streptococcus pneumoniae WT3-infected Chinchilla lanigera assessed as unbound Km at 40000 ug/kg, iv followed by local dose of 19 ug/kg into intra-middle ear by compartmental microdialysis; assay type: ADME, organism-based

Work on `CC1(C)S[C@@H]2[C@H](NC(=O)[C@H](N)c3ccc(O)cc3)C(=O)N2[C@H]1C(=O)O` [AMOXICILLIN] yielded a Km [1] of 34 µg/mL, an Activity [2] of 2 and a Km [3] of 17.8 µg/mL. It also gave an Activity [4] of 5, a half-life [5] of 18 min and a Km [6] of 4.5 µg/mL. For the same compound, the Km [7] was 48.6 µg/mL, the Km [8] was 9.3 µg/mL and the Km [9] was 54.9 µg/mL. For the same compound, the Cmax [10] was 8.8 µg/mL, the Cmax [11] was 111 µg/mL and the MIC [12] was 1 µg/mL (≈ 2.74 µM). For the same compound, the MIC [13] was 8 µg/mL (≈ 21.9 µM), the half-life [14] was 18 min and the Km [15] was 35.9 µg/mL.
